GSTO1 inh: blocks human GSTO1 in RBBP9 counter-screen; hit rate 1.1% among 300,000; inhibition, % at 5.96 µM; recombinant GSTO1, activity-based probe fluorescence polarization; AID 1974; P78417;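 active = inhibition above the campaign mean inhibition plus 3 SD, cut at about 35% in these data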;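 also: 0% = GSTO1-1 with DMSO and 100% = wells lacking GSTO1-1 enzyme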
CTSL1 counter: cathepsin L1 inhibition, PFM18AAP counter-screen; recombinant F. hepatica cathepsin L1, Z-Leu-Arg-MCA fluorescence; inhibition, % at 5.96 µM; hit rate 0.49% among 300,000;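 active = inhibition above the mean of all tested compounds plus 3 SD, set per screening campaign, cut at about 17% in these data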;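 also: 0% = plate median of test compound wells and 100% = 1 µM Z-Phe-Ala-diazomethylketone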
PAD4 FP inh: inhibitors of human PAD4; Q9UM07; recombinant PAD4, RCA probe fluorescence polarization; AID 485272; inhibition, % at 6.36 µM; hit rate 0.41% among 330,000;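 active = percent inhibition above a cutoff equal to the mean of all tested compounds plus 3 SD, cut at about 15% in these data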;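 also: 0% = PAD4 with RCA probe and DMSO and 100% = probe without PAD4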
Target sequence (Q9UM07 whole entry, looked up): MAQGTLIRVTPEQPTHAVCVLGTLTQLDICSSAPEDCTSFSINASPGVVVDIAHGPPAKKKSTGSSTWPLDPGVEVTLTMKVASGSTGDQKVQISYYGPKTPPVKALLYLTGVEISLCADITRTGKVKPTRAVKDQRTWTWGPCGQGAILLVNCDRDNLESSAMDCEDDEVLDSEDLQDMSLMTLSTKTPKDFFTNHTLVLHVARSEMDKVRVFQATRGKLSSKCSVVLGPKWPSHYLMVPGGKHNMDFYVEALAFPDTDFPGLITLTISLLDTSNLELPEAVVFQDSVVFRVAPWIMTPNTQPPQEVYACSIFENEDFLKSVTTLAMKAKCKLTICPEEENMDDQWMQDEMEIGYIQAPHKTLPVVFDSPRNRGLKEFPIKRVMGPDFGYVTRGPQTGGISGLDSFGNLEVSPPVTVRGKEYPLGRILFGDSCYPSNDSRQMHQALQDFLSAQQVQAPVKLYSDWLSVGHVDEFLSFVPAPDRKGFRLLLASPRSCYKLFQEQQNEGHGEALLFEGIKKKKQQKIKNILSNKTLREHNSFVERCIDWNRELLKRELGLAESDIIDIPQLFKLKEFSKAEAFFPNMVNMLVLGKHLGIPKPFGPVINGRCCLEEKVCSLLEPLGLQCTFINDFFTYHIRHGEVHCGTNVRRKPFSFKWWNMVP
TDP2 inh: blocks human TDP2 phosphodiesterase activity; hit rate 0.34% among 370,000; recombinant TDP2, T5PNP hydrolysis, p-nitrophenol absorbance 415 nm; AID 720702; inhibition, % at 12.8 µM; O95551;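 active = inhibition above the mean of all tested compounds plus 3 SD, set per campaign, cut at about 25% in these data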;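 also: 0% = DMSO with enzyme and 100% = buffer with substrate but no TDP2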
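Test system: human TDP2 enzyme; Input: 120 nM TDP2 per well; Buffer or medium: Mg2+-containing Tris-HCl buffer, pH 7.5; Reagent: 5 mM T5PNP; Dosing: 12.8 µM single point, 1% DMSO; Incubation: reaction 2 h, 37 °C; Detection: p-Nitrophenol epi absorbance; Read-out: % inhibition relative to enzyme-containing and enzyme-free wells; Replicates: single well per compound.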
Apaf-1 inh: inhibitors of human Apaf-1 apoptosome; O14727; reconstituted apoptosome caspase-3 activity, DEVD-Rh110 fluorescence; inhibition, % at 20 µM; hit rate 0.71% among 330,000; AID 489030; active = inhibition of at least 40% at 20 µM;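 also: plate controls were DMSO wells for no effect and DEVD-CHO caspase inhibitor wells for full effect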
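Material: reconstituted apoptosome with Apaf-1, cytochrome c, caspase-9, procaspase-3, dATP; medium: pH 7.5 Hepes buffer with CHAPS, BSA, DTT; also added: cytochrome c and DEVD-Rh110 substrate; timing: 30 min plus 50 min, RT; signal: Rh110 fluorescence intensity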
GSTO1 inh conf: confirmation of human GSTO1 inhibitors; inhibition, % at 5.96 µM; shares compounds with GSTO1 inh; hit rate 54% among 2,400; recombinant GSTO1, probe fluorescence polarization;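 active = inhibition above the primary screen's cutoff, its mean inhibition plus 3 SD, cut at about 35% in these data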;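 also: loss of polarization as inhibitors block binding of rhodamine sulfonate ester activity probe; 0% = GSTO1 with DMSO and 100% = wells lacking GSTO1 enzyme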
PAD4 confirm: confirmation of human PAD4 inhibitors; inhibition, % at 6.36 µM; shares compounds with PAD4 FP inh; hit rate 28% among 1,200; recombinant PAD4, RCA probe fluorescence polarization;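 active = mean inhibition across replicates above the hit cutoff set by the earlier primary screen, cut at about 15% in these data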;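 also: inhibitors block active-site labeling by the probe so polarization falls; 0% = PAD4 with probe and DMSO and 100% = probe without PAD4 enzyme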
Apaf-1 inh conf: confirmation of Apaf-1 inhibitors. shares compounds with Apaf-1 inh. reconstituted apoptosome, caspase-3 DEVD-Rh110 fluorescence. inhibition, % at 20 µM. hit rate 25% among 1,800. AID 504614;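 active = mean inhibition of at least 40% at 20 µM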;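 also: plate controls were DMSO wells for no effect and DEVD-CHO caspase inhibitor control wells for full effect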
Rh110 interf inh: interferes with Rh110 fluorescence, flagging false Apaf-1 inhibitors. 1,800 tested, under 10 active. Rh110 fluorescence interference, quenched caspase reaction. shares compounds with Apaf-1 inh. activation (fluorescence interference), % at 20 µM;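 active = signal rise of 40% or more at 20 µM, treated as a fluorescence artifact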
Fluor interf inh: shows fluorescence interference in the Apaf-1 inhibitor assay format | AID 588538 | IC50, µM | 460 tested, under 10 active | fluorescence interference counterscreen, Apaf-1 assay format | shares compounds with Apaf-1 inh; call rule not given here
TDP2 inh conf: confirmation of human TDP2 inhibitors; shares compounds with TDP2 inh; recombinant human TDP2, absorbance read-out; hit rate 22% among 1,100; inhibition, % at 12.8 µM; in the data active = inhibition above about 25%;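 also: 0% = vehicle with enzyme and 100% = no enzyme buffer only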
Starred values were filed as active, the others as inactive; nt = no result shown. Rows were chosen to be rich in hits. Some 1.8% of all compounds tested hit in one or more screens of this group.

SMILES	GSTO1 inh	CTSL1 counter	PAD4 FP inh	TDP2 inh	Apaf-1 inh	GSTO1 inh conf	PAD4 confirm	Apaf-1 inh conf	Rh110 interf inh	TDP2 inh conf	others
Cc1ccc(C)c(S(=O)(=O)Nc2ccc(O)c3ccccc23)c1	52.7*	-1.3	-4.7	42.2*	17.5	0.0	nt	nt	nt	15.1
COc1ccc2nc3ccccc3nc2c1N	59.8*	-7.2	24.7*	39.0*	92.3*	9.2	-3.0	20.9	-1.9	7.8
COc1cc(NC(C)CCCN)c2ncccc2c1 (stereo not given)	47.5*	6.7	35.5*	64.2*	92.5*	8.4	-4.3	32.9	-1.8	18.0
COC(=O)c1cccc(-c2ccc(C(c3c(C)[nH][nH]c3=O)c3c(C)[nH][nH]c3=O)o2)c1	59.0*	-0.2	8.2	57.0*	80.6*	54.1*	nt	nt	nt	32.3*
O=C(Nc1ccc(N2CCOCC2)cc1)c1ccc2nc(-c3ccco3)c(-c3ccco3)nc2c1	-0.3	4.9	-1.6	-4.4	15.2	nt	nt	nt	nt	nt
CCCN(CC(=O)Nc1ccccc1C)C(=O)C1CC(=O)N(c2ccccc2OCC)C1 (stereo not given)	nt	nt	nt	-2.4	nt	nt	nt	nt	nt	nt
COc1cc(/C=C2/C(=O)N(c3ccc([N+](=O)[O-])cc3)N=C2N2CCOCC2)ccc1O	89.4*	3.4	70.0*	66.7*	86.4*	9.8	2.0	39.4	3.2	31.5*
Nn1cnnc1N/N=C/c1ccc(Cl)c([N+](=O)[O-])c1	38.8*	1.3	56.0*	75.0*	3.2	6.1	-1.5	nt	nt	37.5*
O=C(O)C1CCCN1C(=O)c1cccc(Cl)c1 (stereo not given)	nt	nt	nt	4.8	nt	nt	nt	nt	nt	nt
CCC(=Nc1ccc(N)cc1)C1=C(O)C(C(=O)OC)C(C)(C)CC1=O (stereo not given)	84.7*	5.9	73.5*	55.0*	61.5*	6.3	6.9	18.7	1.6	17.3
COC(=O)C1=C(C)N(Cc2ccccc2C(F)(F)F)C(=NCc2ccc3c(c2)OCO3)NC1c1ccccc1C(F)(F)F (stereo not given)	nt	nt	nt	-19.7	nt	nt	nt	nt	nt	nt
Cc1c(C(=O)Nc2nc(-c3ccccn3)cs2)oc2ccccc12	nt	nt	0.1	nt	5.1	nt	nt	nt	nt	nt
CN(C)c1cc(Cl)c2nonc2c1N	60.2*	39.3*	39.6*	66.5*	94.4*	34.7	-8.8	51.8*	3.5	53.8*	Fluor interf inh=>100
Cc1ccc(-n2c(SCC(=O)Nc3ccccc3-c3ccccc3)nnc2-c2ccco2)cc1	nt	nt	nt	1.9	nt	nt	nt	nt	nt	nt
O=C(NCc1ccccc1)[C@H]1CCCN1C(=O)[C@H]1CCCN1C(=O)c1ccccc1C(F)(F)F	nt	nt	nt	-8.0	nt	nt	nt	nt	nt	nt
COc1ccc(-n2c(SCc3ccc([N+](=O)[O-])cc3)nnc2-c2ccco2)cc1	nt	nt	nt	6.2	nt	nt	nt	nt	nt	nt
COc1ccc(/C=C2/C(=O)N(Cc3ccccc3)N=C2C)cc1	39.8*	-0.3	4.4	70.8*	13.7	7.1	nt	nt	nt	14.1
Cc1ccc(C)c(NC(=S)Nc2cccnc2)c1	9.4	-0.1	-0.3	-9.1	3.6	nt	nt	nt	nt	nt
O=C(N/N=C/c1ccc(-c2ccccc2[N+](=O)[O-])o1)c1cccnc1	50.7*	2.1	4.7	35.6*	78.8*	7.1	nt	42.8*	18.4	16.5	Fluor interf inh=>100
CC1=Nc2ccccc2/C1=C\c1nc(-c2ccc(C(F)(F)F)cc2)oc1O	-2.1	2.1	-4.0	6.0	-9.4	nt	nt	nt	nt	nt
Cc1cccc(C(=O)NC2C(=O)NNC2c2ccc(Cl)cc2)c1 (stereo not given)	44.5*	-1.0	-1.5	30.4*	54.0*	5.5	nt	22.6	8.5	10.5
COCCn1c(N)c(S(=O)(=O)c2cccs2)c2nc3ccccc3nc21	81.0*	3.2	21.9*	57.5*	4.6	2.2	-5.0	nt	nt	-6.5
C=CCn1c(NS(=O)(=O)c2ccccc2)c(S(=O)(=O)c2ccc(C)cc2)c2nc3ccccc3nc21	101.3*	0.6	75.6*	37.0*	nt	87.6*	14.2	nt	nt	39.5*
COC(C[C@@H]1O[C@@H]1[C@@H](O)[C@H](C)OCc1ccccc1)OC	nt	nt	nt	-0.9	-3.6	nt	nt	nt	nt	nt
COC(=O)c1cccc(Cn2ccc3ccc(-c4ccc5ccn(C(=O)c6ccccc6OC)c5c4)cc32)c1	nt	nt	nt	-0.9	nt	nt	nt	nt	nt	nt
SMILES	GSTO1 inh	CTSL1 counter	PAD4 FP inh	TDP2 inh	Apaf-1 inh	GSTO1 inh conf	PAD4 confirm	Apaf-1 inh conf	Rh110 interf inh	TDP2 inh conf	others
COc1ccc(CC2=CC(=O)c3ccccc3C2=O)cc1	67.2*	13.8	-10.3	53.0*	49.6*	15.4	nt	nt	nt	17.5
COC(=O)c1ccsc1NS(C)(=O)=O	nt	nt	nt	1.7	nt	nt	nt	nt	nt	nt
O=C(Nc1ccccc1Cl)O[C@@H]1CC[C@@]23CCCN2C(=O)CCC[C@H]3C1	nt	nt	nt	3.5	nt	nt	nt	nt	nt	nt
COC(=O)[C@@]12CCCCC=C1N(CCc1ccc(Cl)cc1)C(=O)[C@H]2CC(=O)NCCCCc1ccccc1	nt	nt	nt	-9.4	nt	nt	nt	nt	nt	nt
CC1CCN(C(=S)Nc2ccc(SC(F)F)cc2)CC1	0.1	7.1	0.3	-0.9	3.7	nt	nt	nt	nt	nt
N#Cc1c(NC(=O)c2ccc(Br)o2)n(-c2ccccc2)c2nc3ccccc3nc12	73.7*	11.4	36.3*	27.9*	96.4*	85.0*	19.9*	87.3*	-3.5	59.6*	Fluor interf inh=>100
O=C(COC(=O)c1ccc([N+](=O)[O-])s1)Nc1ccccc1	64.8*	74.3*	33.4*	49.8*	23.6	12.9	4.2	nt	nt	22.2
CCCCC(=Nc1ccc(N)cc1)C1=C(O)C(C(=O)OC)C(C)(C)CC1=O (stereo not given)	85.8*	2.8	75.2*	60.3*	61.6*	3.2	1.9	nt	nt	16.6
Cc1ccccc1C(=O)N/N=C/c1ccc([N+](=O)[O-])s1	26.4	0.8	-1.8	-2.7	-2.4	nt	nt	nt	nt	nt
CC1OC(Nc2cccc3ccccc23)C(O)C(O)C1O (stereo not given)	49.0*	9.1	-17.1	33.8*	96.1*	7.7	nt	64.4*	1.9	14.4	Fluor interf inh=>100
CCOC(=O)C1CCCN(C2=C(NS(=O)(=O)c3ccc(Br)cc3)C(=O)c3ccccc3C2=O)C1 (stereo not given)	42.8*	7.1	-9.8	43.2*	67.0*	11.1	nt	48.1*	20.9	12.9
O=C(OCc1cn(Cc2ccc(F)cc2F)nn1)N1CCOCC1	nt	nt	nt	0.3	nt	nt	nt	nt	nt	nt
O=c1c(O)cccc2cc(O)c(O)c(O)c12	51.0*	4.2	-6.7	28.5*	10.7	71.6*	nt	nt	nt	17.3

Screens deposited in PubChem by several laboratories.
